Converted amounts (≈) assume the structure as drawn. The source made the active and inactive calls. The rule behind the calls is not given here.
What was measured:
Format in all cases: functional, cell-based
chang liver [1] = test: (§1) Inhibition of cholesterol biosynthesis in human chang liver cells assessed as conversion of lanosterol into cholesterol
In short: (§2)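 Chang liver cells (ATCC CCL 13) seeded at 5×10^4 per 15-mm dish in MEM + 10% FBS; on day 2 washed, held 4 h in serum-free Hepatozyme-SFM, pretreated 2 h with compound, then labeled acetate (2.5 μCi/well) for 2 h. Cells lysed in 0.1 N NaOH, saponified (6% KOH/MeOH), nonsaponifiable lipids extracted in n-hexane, separated by TLC (C6H6-Me2CO 19:1), radioactive spots quantified by phosphor imaging.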

[2] = as §1; in short: as §2
chang liver [3] = test: Inhibition of cholesterol biosynthesis in human chang liver cells assessed as suppression of lanosterol; in short: as §2
chang liver [4] = test: Inhibition of cholesterol biosynthesis in human chang liver cells assessed as suppression of cholesterol level; in short: as §2

| SMILES | Activity (chang liver [1]) | IC50 [2] | Activity (chang liver [3]) | Activity (chang liver [4]) |
| --- | --- | --- | --- | --- |
| CC(C)CCCCCCCCCCCCCCOC[C@@H](O)COP(=O)([O-])OCC[N+](C)(C)C | Dose-dependent effect | 320 µg/mL (≈ 646 µM) | – | – |
| CCCCCCCCCCCCCC/C=C\CCOC[C@@H](O)COP(=O)([O-])OCC[N+](C)(C)C | Dose-dependent effect | 174 µg/mL (≈ 343 µM) | – | – |
| CCCCCCC1CC1CCCCCCCCCC(=O)OC[C@@H](O)COP(=O)([O-])OCC[N+](C)(C)C (some centres not stated) | Dose-dependent effect | 60 µg/mL (≈ 112 µM) | inactive | – |
| CCCCCCCCCCCCCCCCOC[C@@H](O)COP(=O)([O-])OCC[N+](C)(C)C | Dose-dependent effect | 422 µg/mL (≈ 876 µM) | – | – |
| CCCCCC/C=C\CCCCCCCCCCCC(=O)OC[C@@H](O)COP(=O)([O-])OCC[N+](C)(C)C | Dose-dependent effect | 21 µg/mL (≈ 38.2 µM) | – | – |
| CCCCCC/C=C\CCCCCCCCCCOC[C@@H](O)COP(=O)([O-])OCC[N+](C)(C)C | Dose-dependent effect | 125 µg/mL (≈ 246 µM) | – | – |
| CCCCCCCCCCCCC/C=C\CCCOC[C@@H](O)COP(=O)([O-])OCC[N+](C)(C)C | Dose-dependent effect | 121 µg/mL (≈ 238 µM) | – | – |
| CC[C@H](C)C(=O)O[C@H]1CCC=C2C=C[C@H](C)[C@H](CC[C@@H]3C[C@@H](O)CC(=O)O3)[C@H]21 | – | – | Active | Active |
